Laboratory results taken from ChEMBL document CHEMBL4765486, “Novel Nonsecosteroidal Vitamin D Receptor Modulator Combined with Gemcitabine Enhances Pancreatic Cancer Therapy through Remodeling of the Tumor Microenvironment” (J Med Chem, 2021).
Values belong to the compound of their own block, whether it stands above or below them. Calls of active or inactive are those of the source. Unless noted, the calls are words filed in the database; no cut-off is given here.

Tests used:
DSL-6A/C1 [1] = experiment: Antiproliferative activity against rat DSL-6A/C1 cells assessed as reduction in cell viability at 0.5 uM treated with conditioned media of LTC-14 cells for 24 hrs by MTT assay; type: functional, cell-based
Method in brief: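 Rat pancreatic cancer DSL-6A/C1 cells were cultured in supernatant from LTC-14 PSCs (PSC-CM) with compound added at 0.5 μM for 24 h. Viability was then read by MTT: 4 h incubation with MTT (5 mg/mL stock), absorbance at 570 nm. Run in triplicate, compared with PSC-CM alone.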

[2] = Cytotoxicity against rat LTC-14 cells assessed as reduction in cell proliferation incubated for 24 hrs by MTT assay; type: cell-based; conditions: LTC-14, 24 h
LTC-14 [3] = experiment: Inhibition of rat LTC-14 cells activation assessed as inhibition of Periodin-mRNA expression at 0.5 uM treated under conditioned media of DSL-6A/C1 cells for 24 hrs by q-PCR analysis; type: functional, cell-based
Method in brief: (§1)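 LTC-14 PSCs were exposed for 24 h to conditioned medium from rat DSL-6A/C1 cancer cells containing compound at 0.5 μM. Pdgfa, Pdgfb, Fgf2, Hgf and Periodin mRNA were quantified by RT-qPCR. Three repeats, mean ± SD versus CM alone.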

DSL-6A/C1 [4] = experiment: (§2) Potentiation of gemcitabine-induced antitumor activity against luciferase-tagged rat DSL-6A/C1 cells and GFP-tagged LTC-14 cells co-inoculated in orthotropic xenograft BALB/c nude mouse model of pancreatic cancer assessed as reduction in tumor volume at 500 ug/kg, ip administered once every 3 days for 12 days coadministered with gemcitabine at 100 mg/kg and measured after 3 days post last dose by IVIS optical imaging analysis; type: functional, organism-based; conditions: dose 500.0 µg/kg, time 12.0 day
Method in brief: (§3)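 DSL-6A/C1-luci and LTC-14-GFP cells were co-inoculated orthotopically into the pancreas of nude mice, n=5 per group. Treatment began 7 days after grafting (methods) or 14 days (text). Gemcitabine 100 mg/kg ip every 3 days, alone or with compound 500 μg/kg or calcipotriol 60 μg/kg in ethanol/polyoxyethylene castor oil/saline (1:1:18), for 12 days. Tumour growth was followed by bioluminescence imaging.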

LTC-14 [5] = experiment: Inhibition of rat LTC-14 cells activation assessed as inhibition of PDGFA mRNA expression at 0.5 uM treated under conditioned media of DSL-6A/C1 cells for 24 hrs by q-PCR analysis; type: functional, cell-based; method in brief: as §1
LTC-14 [6] = experiment: Inhibition of rat LTC-14 cells activation assessed as inhibition of Hgf mRNA expression at 0.5 uM treated under conditioned media of DSL-6A/C1 cells for 24 hrs by q-PCR analysis; type: functional, cell-based; method in brief: as §1
Vitamin D3 receptor = target: T1, Vitamin D3 receptor (Homo sapiens, UniProt P11473); experiment: Binding affinity to VDR (unknown origin) by fluorescence polarization assay
T1 sequence (P11473 whole entry): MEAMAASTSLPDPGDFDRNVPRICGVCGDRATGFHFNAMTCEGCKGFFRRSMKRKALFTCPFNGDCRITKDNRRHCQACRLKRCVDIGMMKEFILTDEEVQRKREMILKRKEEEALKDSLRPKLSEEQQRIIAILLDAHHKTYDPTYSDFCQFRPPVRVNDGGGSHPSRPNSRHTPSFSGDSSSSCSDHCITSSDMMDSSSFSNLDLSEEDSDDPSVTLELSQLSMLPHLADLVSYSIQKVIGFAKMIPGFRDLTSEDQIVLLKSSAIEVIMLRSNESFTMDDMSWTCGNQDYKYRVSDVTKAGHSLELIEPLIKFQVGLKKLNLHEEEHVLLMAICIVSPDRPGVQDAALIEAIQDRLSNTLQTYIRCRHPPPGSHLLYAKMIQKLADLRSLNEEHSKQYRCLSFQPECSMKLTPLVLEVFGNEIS
Method in brief: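 Competitive VDR binding was measured by PolarScreen fluorescence polarization, in triplicate.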

Mus musculus [7] = experiment: (§4) Inhibition of GFP-tagged rat LTC-14 cells activation in BALB/c nude mouse xenografted along with luciferase-tagged DSL-6A/C1-Luc cells assessed as reduction in alpha-smooth muscle actin expression in tumor at 500 ug/kg, ip administered once every 3 days for 12 days coadministered with gemcitabine at 100 mg/kg by DAPI staining based laser confocal scanning microscopy; type: functional, organism-based; conditions: dose 500.0 µg/kg, time 12.0 day
Method in brief: (§5)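 Tumours were taken from orthotopic co-inoculated nude mice given gemcitabine 100 mg/kg plus compound (500 μg/kg) or calcipotriol (60 μg/kg) ip for 12 days. Sections were fixed in 4% PFA, permeabilised with 0.5% Triton X-100 and blocked in 5% BSA. They were incubated with anti-α-SMA overnight at 4 °C, then an Alexa Fluor 594 secondary for 1 h at 37 °C, DAPI-counterstained and imaged by confocal microscopy.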

LTC-14 [8] = experiment: Inhibition of rat LTC-14 cells activation assessed decrease in TGF-beta1 induced collagen 1 protein expression at 0.5 uM incubated for 24 hrs by Western blot analysis; type: functional, cell-based
Method in brief: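 LTC-14 cells were treated for 24 h with compound (0.5 μM) plus TGF-β1 (0.5 ng/mL in the text, 5 ng/mL in the methods). Lysates were run on 10% SDS-PAGE, transferred to PVDF and probed with rabbit anti-collagen I, with β-actin as reference. Bands were quantified by densitometry versus TGF-β1 alone.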

LTC-14 [9] = experiment: Inhibition of rat LTC-14 cells activation assessed decrease in TGF-beta1 induced Acta2 mRNA expression at 0.5 uM incubated for 24 hrs by q-PCR analysis; type: functional, cell-based
Method in brief: (§6)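 Immortalized rat PSC line LTC-14, about 1×10^5 cells per well, was grown 24 h at 37 °C in 5% CO2. Cells then received compound (0.5 μM) plus TGF-β1 for 24 h; TGF-β1 is stated as 0.5 ng/mL in the text and 5 ng/mL in the methods. Col1a1 and Acta2 mRNA were measured by RT-qPCR. Mean ± SD versus TGF-β1 alone.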

LTC-14 [10] = experiment: Inhibition of rat LTC-14 cells activation assessed as inhibition of Fgf mRNA expression at 0.5 uM treated under conditioned media of DSL-6A/C1 cells for 24 hrs by q-PCR analysis; type: functional, cell-based; method in brief: as §1
[11] = target: T2, Vitamin D3 receptor (Homo sapiens) (UniProt P11473); experiment: Agonist activity at VDR (unknown origin) expressed in HEK293 cells co-transfected with pGL4.27-SPP3-Luc and CMV-hRXRalpha and pCMX-Renilla plasmids after 24 hrs by dual luciferase reporter gene assay; type: cell-based; conditions: filed as agonist, dose 0.0001-1 µM
T2 sequence (whole entry): T1 sequence (P11473 whole entry)
Method in brief: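 HEK293 cells in 48-well plates were transfected per well with 40 ng TK-Spp×3-LUC reporter, 20 ng pCMX-Renilla, 30 ng pENTER-CMV-hRXRα and 100 ng pCMX-VDR using Lipofectamine 2000. Compounds were added 8 h post-transfection, and dual-luciferase activity was read 24 h later. Firefly signal was normalised to Renilla. The experiment was run three times.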

[12] = Cytotoxicity against rat DSL-6A/C1 cells assessed as reduction in cell proliferation at 0.5 uM incubated for 24 hrs by MTT assay; type: cell-based; conditions: dsl-6a/c1, 24 h
LTC-14 [13] = experiment: Inhibition of rat LTC-14 cells activation assessed as reduction in ECM deposition resulting in doxorubicin accumulation in PSC spheres pretreated with compounds followed by doxorubicin addition by laser confocal microscopy analysis; type: functional, cell-based
Method in brief: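 LTC-14 cells were grown in 3D culture to form PSC spheres and treated with compounds. Fluorescent doxorubicin was then added, and its penetration into the spheres was imaged by laser confocal microscopy. Three repeats, versus untreated control.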

LTC-14 [14] = experiment: Inhibition of rat LTC-14 cells interaction with DSL-6A/C1 cells in conditioned media assessed as inhibition of PDGF-A protein expression at 0.5 uM measured after 24 hrs by Western blot analysis; type: functional, cell-based
Method in brief: (§7)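 LTC-14 cells were treated for 24 h with DSL-6A/C1 conditioned medium plus compound (0.5 μM). Proteins were separated on 10% SDS-PAGE, transferred to PVDF and probed with rabbit anti-PDGF-A or anti-POSTN, with β-actin as loading reference.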

LTC-14 [15] = experiment: Inhibition of rat LTC-14 cell activation assessed decrease in TGF-beta1 induced Colla1 mRNA expression at 0.5 uM incubated for 24 hrs by q-PCR analysis; type: functional; method in brief: as §6
DSL-6A/C1 [16] = experiment: Antiproliferative activity against rat DSL-6A/C1 cells assessed as reduction in cell viability at 0.5 uM incubated for 24 hrs compound treated LTC-14-CM cells by MTT assay; type: functional, cell-based
Method in brief: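 LTC-14 PSCs were pretreated with compound for 24 h. Their collected supernatant was used to culture DSL-6A/C1 cells, and proliferation was read by MTT: 4 h incubation with MTT (5 mg/mL stock), absorbance at 570 nm. Run in triplicate, compared with untreated PSC-CM.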

LTC-14 [17] = experiment: Inhibition of rat LTC-14 cells interaction with DSL-6A/C1 cells in conditioned media assessed as inhibition of POSTN protein expression at 0.5 uM measured after 24 hrs by Western blot analysis; type: functional, cell-based; method in brief: as §7
LTC-14 [18] = experiment: Inhibition of rat LTC-14 cells activation assessed as inhibition of PDGFB mRNA expression at 0.5 uM treated under conditioned media of DSL-6A/C1 cells for 24 hrs by q-PCR analysis; type: functional, cell-based; method in brief: as §1
[19] = target: T2, Vitamin D3 receptor (Homo sapiens); experiment: Binding affinity to VDR (unknown origin) at 1 uM by fluorescence polarization assay relative to calcipotriol; conditions: filed as agonist
Method in brief: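 PolarScreen VDR competitor fluorescence polarization assay with compounds at 1 μM in triplicate. Read-out used 535 nm excitation and 590 nm emission filters.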

DSL-6A/C1 [20] = conditions: Rattus norvegicus, dose 100.0 mg/kg, time 12.0 day
DSL-6A/C1 [21] = experiment: as §2, with “against” for “against luciferase-tagged”, “DSL-6A/C1-Luc” for “DSL-6A/C1”, “LTC-14-GFP” for “GFP-tagged LTC-14”, “60” for “500”; type: functional, organism-based; conditions: dose 60.0 µg/kg, time 12.0 day; method in brief: as §3
Mus musculus [22] = experiment: as §4, with “60” for “500”, “mg/kg and measured after 3 days post last dose and” for “mg/kg”; type: functional, organism-based; conditions: dose 60.0 µg/kg, time 12.0 day; method in brief: as §5

IC50 (Vitamin D3 receptor): 0.0925 µM
Activity [11]: Dose-dependent effect
RBA [19]: 85%
Compound: CCN(CC)CCCNC(=O)c1ccc(C(CC)(CC)c2ccc(OCCC(C)(C)O)c(C)c2)n1CC
Activity (DSL-6A/C1 [1]): inactive
IC50 [2]: > 10 µM
inhibition (LTC-14 [3]): Active
TGI (DSL-6A/C1 [4]): Active
inhibition (LTC-14 [5]): Active
inhibition (LTC-14 [6]): Active
inhibition (Mus musculus [7]): Active
inhibition (LTC-14 [8]): Active
inhibition (LTC-14 [9]): Active
inhibition (LTC-14 [10]): Active
Activity [12]: Non-Toxic
inhibition (LTC-14 [13]): Active
inhibition (LTC-14 [14]): Active
inhibition (LTC-14 [15]): Active
Activity (DSL-6A/C1 [16]): Active
inhibition (LTC-14 [17]): Active
inhibition (LTC-14 [18]): Active

Compound: Nc1ccn([C@@H]2O[C@H](CO)[C@@H](O)C2(F)F)c(=O)n1
TGI (DSL-6A/C1 [20]): inactive

Activity [11]: Dose-dependent effect
Compound: C=C1/C(=C/C=C2\CCC[C@]3(C)[C@@H]([C@H](C)/C=C/[C@@H](O)C4CC4)CC[C@@H]23)C[C@@H](O)C[C@@H]1O
Activity (DSL-6A/C1 [21]): Active
IC50 [2]: > 10 µM
inhibition (LTC-14 [8]): Active
inhibition (LTC-14 [9]): Active
Activity [12]: Non-Toxic
inhibition (LTC-14 [15]): Active
inhibition (Mus musculus [22]): Active
